The record followed here is ChEMBL document CHEMBL4627263, “Hi-JAK-ing the ubiquitin system: The design and physicochemical optimisation of JAK PROTACs” (Bioorg Med Chem, 2020).

Molecules are shown by their SMILES. Active and inactive are the calls of the source. No cut-off for these calls is given here.

For data set [1], the target named is T1, E3 ubiquitin-protein ligase XIAP/Tyrosine-protein kinase JAK1 (Homo sapiens) (UniProt P23458+P98170). As to the kind of experiment: Protac activity at IAP/JAK1 in human THP1 cells assessed as increase in JAK1 degradation at 5 uM after 24 hrs by Western blot analysis relative to control. Type of data set: cell-based. The settings on record: THP-1. The procedure, abridged:
(§1)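 Unstimulated THP-1 cells were exposed to PROTAC across 0.6–10 µM for 24 h. JAK1/JAK2 levels were read by automated Western blot using antibodies detecting only unphosphorylated JAK. % degradation is relative to basal levels in DMSO-treated cells, as the mean of separate experiments (n ≥ 3). Significance was assessed by one-tailed Student's t-test at each concentration.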
For orientation: A western blot detects proteins with antibodies after separation by electrophoresis.

Data set [2] addresses T2, E3 ubiquitin-protein ligase XIAP/Tyrosine-protein kinase JAK2 (Homo sapiens) (UniProt O60674+P98170). As to the kind of experiment: Protac activity at IAP/JAK2 in human THP1 cells assessed as increase in JAK2 degradation at 5 uM after 24 hrs by Western blot analysis relative to control. It counts as cell-based. The settings on record: THP-1. The procedure, abridged:
as §1

The target of data set [3] is T1, E3 ubiquitin-protein ligase XIAP/Tyrosine-protein kinase JAK1 (Homo sapiens). As to the kind of experiment: Protac activity at IAP/JAK1 in human THP1 cells assessed as increase in JAK1 degradation up to 10 uM after 24 hrs by Western blot analysis. Type of data set: cell-based. The settings on record: THP-1. The procedure, abridged: as §1
For data set [4], the target named is T2, E3 ubiquitin-protein ligase XIAP/Tyrosine-protein kinase JAK2 (Homo sapiens). As to the kind of experiment: Protac activity at IAP/JAK2 in human THP1 cells assessed as increase in JAK2 degradation up to 10 uM after 24 hrs by Western blot analysis relative to control. It counts as cell-based. The settings on record: THP-1. The procedure, abridged: as §1
Data set [5] can be described thus: Lipophilicity, log D of the compound at pH 7.4 by chromatographic method. It counts as physicochemical. The settings on record: buffer.
Data set [6] has as its target T1, E3 ubiquitin-protein ligase XIAP/Tyrosine-protein kinase JAK1 (Homo sapiens). The data set can be described thus: Protac activity at IAP/JAk1 in human PBMC cells assessed as reduction in IL2-induced IFNgamma production measured after 1 hr. It counts as cell-based. The procedure, abridged: (§2)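 Human PBMCs were given a 1 h compound incubation in the IL-2-stimulated assay, with IFNγ signalling as the cellular potency readout, reported as pIC50.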

Data set [7] has the same target. The data set can be described thus: Protac activity at IAP/JAK1 in human THP1 cells assessed as increase in JAK1 degradation at 10 uM after 24 hrs by Western blot analysis. Type of data set: cell-based. To be noted: THP-1. In outline:
as §1

In data set [8] the target is T2, E3 ubiquitin-protein ligase XIAP/Tyrosine-protein kinase JAK2 (Homo sapiens). As to the kind of experiment: Protac activity at IAP/JAK2 in human THP1 cells assessed as increase in JAK2 degradation at 10 uM after 24 hrs by Western blot analysis relative to control. Type of data set: cell-based. The settings on record: THP-1. In outline: as §1
In another data set the target is JAK3/JAK1 (Homo sapiens, UniProt P23458+P52333). As to the kind of experiment: Inhibition of JAK1/JAK3 in human PBMC cells assessed as reduction in IL2-induced IFNgamma production. It counts as cell-based. In outline: as §2
The target of data set [9] is Tyrosine-protein kinase JAK1 (Homo sapiens, UniProt P23458). The data set can be described thus: Inhibition of JAK1 (unknown origin). The procedure, abridged:
(§3)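 Isolated biochemical JAK enzyme assays. pIC50 values are means of multiple separate experiments (n ≥ 2).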

Data set [10] addresses Tyrosine-protein kinase JAK2 (Homo sapiens, UniProt O60674). The data set can be described thus: Inhibition of JAK2 (unknown origin). In outline:
as §3

Data set [11] has as its target T3, Tyrosine-protein kinase JAK3 (Homo sapiens, UniProt P52333).
T3 sequence (P52333 whole entry): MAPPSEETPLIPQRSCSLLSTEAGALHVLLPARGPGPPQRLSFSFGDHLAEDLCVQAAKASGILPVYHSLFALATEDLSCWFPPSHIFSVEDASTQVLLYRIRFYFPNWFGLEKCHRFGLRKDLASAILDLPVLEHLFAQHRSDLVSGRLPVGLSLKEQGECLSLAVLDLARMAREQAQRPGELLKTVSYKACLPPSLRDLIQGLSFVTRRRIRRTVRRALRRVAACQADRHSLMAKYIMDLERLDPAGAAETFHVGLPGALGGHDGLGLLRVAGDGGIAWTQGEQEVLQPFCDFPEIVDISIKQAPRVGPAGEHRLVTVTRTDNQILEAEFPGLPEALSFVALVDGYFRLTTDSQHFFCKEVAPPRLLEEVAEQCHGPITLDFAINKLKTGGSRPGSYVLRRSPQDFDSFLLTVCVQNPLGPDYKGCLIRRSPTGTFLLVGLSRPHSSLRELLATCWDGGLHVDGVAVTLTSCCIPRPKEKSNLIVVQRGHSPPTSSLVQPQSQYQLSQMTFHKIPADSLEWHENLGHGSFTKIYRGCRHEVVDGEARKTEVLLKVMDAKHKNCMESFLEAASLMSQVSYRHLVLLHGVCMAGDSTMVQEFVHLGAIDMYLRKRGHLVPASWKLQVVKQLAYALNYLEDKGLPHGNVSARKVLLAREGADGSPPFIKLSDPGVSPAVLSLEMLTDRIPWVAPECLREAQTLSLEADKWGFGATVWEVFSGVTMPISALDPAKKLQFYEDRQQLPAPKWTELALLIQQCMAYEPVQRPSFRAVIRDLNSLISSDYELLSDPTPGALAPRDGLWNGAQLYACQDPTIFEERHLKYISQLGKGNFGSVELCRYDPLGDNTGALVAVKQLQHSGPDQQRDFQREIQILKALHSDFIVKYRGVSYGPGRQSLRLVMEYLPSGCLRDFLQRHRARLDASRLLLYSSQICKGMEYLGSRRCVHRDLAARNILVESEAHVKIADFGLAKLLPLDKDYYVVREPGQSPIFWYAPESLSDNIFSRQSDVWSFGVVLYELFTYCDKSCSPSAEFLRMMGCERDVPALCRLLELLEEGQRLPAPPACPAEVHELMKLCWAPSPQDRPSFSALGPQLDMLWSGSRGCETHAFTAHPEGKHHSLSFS
The data set can be described thus: Inhibition of JAK3 (unknown origin). The procedure, abridged: as §3

The species named for data set [12] is Homo sapiens. The data set can be described thus: Selectivity ratio, difference between pIC50 for JAK1 (unknown origin) to pIC50 for inhibition of JAK1/JAK3 in human PBMC cells assessed as reduction in IL2-induced IFNgamma production. It counts as cell-based. The procedure, abridged: (§4)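 Permeability surrogate calculated as drop-off = 10^(biochemical JAK1 or JAK3 pIC50 − IL2 PBMC pIC50). The cellular step used a 1 h incubation.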

For data set [13], the species on record is Homo sapiens. As to the kind of experiment: Selectivity ratio, difference between pIC50 for JAK3 (unknown origin) to pIC50 for inhibition of JAK1/JAK3 in human PBMC cells assessed as reduction in IL2-induced IFNgamma production. It counts as cell-based. The procedure, abridged:
as §4

Data set [14] has as its target T1, E3 ubiquitin-protein ligase XIAP/Tyrosine-protein kinase JAK1 (Homo sapiens). The data set can be described thus: Protac activity at IAP/JAK1 in human THP1 cells assessed as increase in JAK1 degradation at 5 uM after 24 hrs in presence of IAP ligand by Western blot analysis. The settings on record: THP-1. It counts as cell-based. In outline: (§5)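 Unstimulated THP-1 cells were co-treated for 24 h with PROTAC and increasing concentrations of free, active IAP ligand. JAK1/JAK2 protein was quantified by automated Western blot against DMSO-treated basal levels, as the mean of n ≥ 3 separate experiments. Significance was assessed by one-tailed t-test.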

The target in data set [15] is T2, E3 ubiquitin-protein ligase XIAP/Tyrosine-protein kinase JAK2 (Homo sapiens). As to the kind of experiment: Protac activity at IAP/JAK2 in human THP1 cells assessed as increase in JAK2 degradation at 5 uM after 24 hrs in presence of IAP ligand by Western blot analysis. It counts as cell-based. The settings on record: THP-1. The procedure, abridged:
as §5

The target is the same in data set [16]. The data set can be described thus: Protac activity at IAP/JAK2 in human THP1 cells assessed as increase in JAK2 ubiquitination by immunoprecipitation assay. The settings on record: THP-1. It counts as cell-based.
Data set [17] has the same target. As to the kind of experiment: Protac activity at IAP/JAK2 in human THP1 cells assessed as increase in JAK2 degradation in presence of proteasome inhibitor MG132 by immunoprecipitation assay. Type of data set: cell-based. To be noted: THP-1.
The target in data set [18] is T1, E3 ubiquitin-protein ligase XIAP/Tyrosine-protein kinase JAK1 (Homo sapiens). The data set can be described thus: Protac activity at IAP/JAK1 in human THP1 cells assessed as increase in JAK1 degradation in presence of proteasome inhibitor MG132 by immunoprecipitation assay. Type of data set: cell-based. The settings on record: THP-1.

T1 sequence (P23458 whole entry, looked up): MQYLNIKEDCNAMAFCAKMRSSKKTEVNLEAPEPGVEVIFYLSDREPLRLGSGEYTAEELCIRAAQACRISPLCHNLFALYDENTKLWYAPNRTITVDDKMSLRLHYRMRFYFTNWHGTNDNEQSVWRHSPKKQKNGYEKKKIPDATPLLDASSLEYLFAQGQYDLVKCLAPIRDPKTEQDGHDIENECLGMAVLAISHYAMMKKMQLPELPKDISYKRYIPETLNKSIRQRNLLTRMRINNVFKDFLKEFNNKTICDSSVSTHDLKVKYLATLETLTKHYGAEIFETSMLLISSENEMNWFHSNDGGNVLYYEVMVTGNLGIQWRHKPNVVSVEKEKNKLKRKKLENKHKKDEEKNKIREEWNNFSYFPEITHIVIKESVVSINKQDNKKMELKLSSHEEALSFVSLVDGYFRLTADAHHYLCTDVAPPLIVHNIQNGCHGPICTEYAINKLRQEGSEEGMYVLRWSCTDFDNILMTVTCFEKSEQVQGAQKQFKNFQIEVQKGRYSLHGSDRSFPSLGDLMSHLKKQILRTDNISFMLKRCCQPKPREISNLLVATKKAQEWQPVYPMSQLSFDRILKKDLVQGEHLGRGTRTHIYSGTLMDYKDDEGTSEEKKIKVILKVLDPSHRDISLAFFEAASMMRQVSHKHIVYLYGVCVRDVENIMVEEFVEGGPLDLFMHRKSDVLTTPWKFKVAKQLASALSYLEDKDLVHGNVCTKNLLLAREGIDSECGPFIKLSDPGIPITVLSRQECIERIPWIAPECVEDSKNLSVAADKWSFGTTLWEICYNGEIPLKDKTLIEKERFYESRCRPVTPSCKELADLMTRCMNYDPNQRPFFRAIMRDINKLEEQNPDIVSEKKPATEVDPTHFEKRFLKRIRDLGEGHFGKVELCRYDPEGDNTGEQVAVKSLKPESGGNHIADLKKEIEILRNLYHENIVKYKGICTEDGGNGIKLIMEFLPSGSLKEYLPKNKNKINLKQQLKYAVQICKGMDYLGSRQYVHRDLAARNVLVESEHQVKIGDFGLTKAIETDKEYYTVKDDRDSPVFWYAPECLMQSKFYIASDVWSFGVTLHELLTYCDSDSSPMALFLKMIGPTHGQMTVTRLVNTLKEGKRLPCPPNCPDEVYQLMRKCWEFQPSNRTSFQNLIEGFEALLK
T1 sequence (P98170 whole entry, looked up): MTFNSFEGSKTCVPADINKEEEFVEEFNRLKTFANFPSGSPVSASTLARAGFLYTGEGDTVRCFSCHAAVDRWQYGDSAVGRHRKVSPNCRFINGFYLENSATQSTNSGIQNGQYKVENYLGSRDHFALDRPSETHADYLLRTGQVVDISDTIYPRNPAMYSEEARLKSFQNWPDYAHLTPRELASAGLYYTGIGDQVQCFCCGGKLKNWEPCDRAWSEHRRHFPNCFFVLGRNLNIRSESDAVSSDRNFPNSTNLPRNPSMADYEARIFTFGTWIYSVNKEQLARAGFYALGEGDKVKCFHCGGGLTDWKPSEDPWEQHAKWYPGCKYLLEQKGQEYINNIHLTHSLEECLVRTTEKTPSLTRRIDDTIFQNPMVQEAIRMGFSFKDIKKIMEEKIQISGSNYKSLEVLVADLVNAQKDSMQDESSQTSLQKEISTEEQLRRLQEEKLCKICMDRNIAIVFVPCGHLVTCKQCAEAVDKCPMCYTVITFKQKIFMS
T2 sequence (O60674 whole entry, looked up): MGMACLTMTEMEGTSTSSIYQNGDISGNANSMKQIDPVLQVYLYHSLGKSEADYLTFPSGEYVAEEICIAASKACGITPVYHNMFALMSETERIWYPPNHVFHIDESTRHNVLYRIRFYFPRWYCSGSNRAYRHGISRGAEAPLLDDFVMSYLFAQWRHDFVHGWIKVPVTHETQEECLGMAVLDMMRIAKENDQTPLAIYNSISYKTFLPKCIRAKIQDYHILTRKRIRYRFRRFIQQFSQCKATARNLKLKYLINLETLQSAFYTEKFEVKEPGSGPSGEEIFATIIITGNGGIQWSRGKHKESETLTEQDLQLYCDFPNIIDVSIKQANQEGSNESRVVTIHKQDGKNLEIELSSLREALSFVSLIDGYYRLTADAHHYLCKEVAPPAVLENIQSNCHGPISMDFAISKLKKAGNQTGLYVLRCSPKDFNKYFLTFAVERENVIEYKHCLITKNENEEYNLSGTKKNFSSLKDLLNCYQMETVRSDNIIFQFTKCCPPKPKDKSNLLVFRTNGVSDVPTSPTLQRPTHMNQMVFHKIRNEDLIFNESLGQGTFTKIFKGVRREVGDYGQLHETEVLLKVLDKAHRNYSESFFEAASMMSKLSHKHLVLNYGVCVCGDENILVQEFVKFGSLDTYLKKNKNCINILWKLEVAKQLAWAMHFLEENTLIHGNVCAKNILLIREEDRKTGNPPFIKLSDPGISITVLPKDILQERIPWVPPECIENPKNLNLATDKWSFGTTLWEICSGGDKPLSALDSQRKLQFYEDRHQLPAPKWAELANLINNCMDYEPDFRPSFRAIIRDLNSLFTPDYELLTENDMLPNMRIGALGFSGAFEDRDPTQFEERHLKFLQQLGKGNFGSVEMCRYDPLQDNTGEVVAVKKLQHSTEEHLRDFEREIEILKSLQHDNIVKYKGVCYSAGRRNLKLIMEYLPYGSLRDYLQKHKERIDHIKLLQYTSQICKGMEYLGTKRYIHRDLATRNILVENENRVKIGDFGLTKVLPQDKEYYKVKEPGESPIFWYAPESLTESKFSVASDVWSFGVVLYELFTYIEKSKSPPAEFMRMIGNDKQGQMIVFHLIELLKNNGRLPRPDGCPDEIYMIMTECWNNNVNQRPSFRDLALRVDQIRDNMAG
T2 sequence (P98170 whole entry, looked up): as the sequence (P98170 whole entry, looked up) above
Chain of Tyrosine-protein kinase JAK1 (P23458 whole entry): as the sequence (P23458 whole entry, looked up) above
Chain of Tyrosine-protein kinase JAK2 (O60674 whole entry): as the sequence (O60674 whole entry, looked up) above
Chain of JAK3/JAK1 (P23458 whole entry, one chain of several): as the sequence (P23458 whole entry, looked up) above

`CN[C@H](C)C(=O)N[C@@H](C(=O)N1C[C@H](NC(=O)CCCCCCCCCN2CCN(CCCOc3ccc(-c4cnc5cccc(-c6cc(F)c(CN7CCS(=O)(=O)CC7)c(F)c6)c5n4)cc3OC)CC2)C[C@@H]1C(=O)N[C@H]1CCCc2ccccc21)C1CCCCC1`: the outcome in data set [1] and in data set [2] was inactive.

As to `CN[C@@H](C)C(=O)N[C@H](C(=O)N1C[C@@H](NC(=O)CCCCCCCCCOc2cc(F)cc(CNc3nc(Nc4cnn(C)c4)ncc3Cl)c2F)C[C@H]1C(=O)N[C@@H]1CCCc2ccccc21)C1CCCCC1`, in [3], the result was Active. For the same molecule, the Activity in data set [4] was under 35%. The chromatographic logD – broadly, a lipophilicity value derived from retention on a column – in [5] fell in the range of 5 to 8. The result in data set [6], in data set [7] and in [8] was inactive.

As to `OCCn1cc(Nc2ncc(Cl)c(NCc3cc(F)ccc3F)n2)cn1`, the 50% inhibitory concentration (IC50) (in general, the concentration needed to halve the response being measured) at JAK3/JAK1 is 7.94 nM; in data set [9], under 0.158 nM; in data set [10], 0.316 nM; in data set [11] it was 1 nM. The Selectivity ratio was over 50 in the data set filed under Homo sapiens [12] and 8 in the data set listed under Homo sapiens [13]. The molecule further returned a chromatographic logD in data set [5] of 3.5.

As to `CN[C@@H](C)C(=O)N[C@H](C(=O)N1C[C@@H](NC(=O)COCCOCCOCCOCCn2cc(Nc3ncc(Cl)c(NCc4cc(F)ccc4F)n3)cn2)C[C@H]1C(=O)N[C@@H]1CCCc2ccccc21)C1CCCCC1`, in data set [3], the outcome was Active. Besides, the Activity in data set [4] is under 35%. In data set [5], this molecule came in with a chromatographic logD of 5 to 8. The result in [6] was inactive.

`CN[C@@H](C)C(=O)N[C@H](C(=O)N1C[C@@H](NC(=O)CCCCCCCCCN2CCN(CCCOc3ccc(-c4cnc5cccc(-c6cc(F)c(CN7CCS(=O)(=O)CC7)c(F)c6)c5n4)cc3OC)CC2)C[C@H]1C(=O)N[C@@H]1CCCc2ccccc21)C1CCCCC1`: the result in data set [3] and in data set [16] was Active. The Activity in data set [4] is under 35%; in data set [1], 48%; in data set [2] it was 65%. Also, the result in [14], in data set [15], in data set [6], in data set [17] and in data set [18] was inactive. In data set [5], the chromatographic logD is 5 to 8.

As to `CN[C@@H](C)C(=O)N[C@H](C(=O)N1C[C@@H](NC(=O)COCCOCCOCCOCCN2CCN(CCCOc3ccc(-c4cnc5cccc(-c6cc(F)c(CN7CCS(=O)(=O)CC7)c(F)c6)c5n4)cc3OC)CC2)C[C@H]1C(=O)N[C@@H]1CCCc2ccccc21)C1CCCCC1`, the outcome in data set [3] was Active. For the same molecule, the Activity in data set [4] is under 35%. Further, the chromatographic logD in data set [5] lay within 5 to 8. In data set [6], the result was inactive.

`COc1cc(-c2cnc3cccc(-c4cc(F)c(CN5CCS(=O)(=O)CC5)c(F)c4)c3n2)ccc1OCCCN1CCOCC1`: the IC50 at JAK3/JAK1 is 316 nM; in [9] it was 7.94 nM; in data set [10] it was 0.251 nM; in data set [11] it was 7.94 nM. For the same molecule, the outcome in data set [1], in data set [2], in data set [14] and in [15] was inactive. Moreover, the Selectivity ratio in the data set filed under Homo sapiens [12] and in the data set listed under Homo sapiens [13] was 40 throughout. In data set [5], this molecule gave a chromatographic logD of 6.

On to `CN[C@@H](C)C(=O)N[C@H](C(=O)N1C[C@@H](NC(=O)COCCOCCOCCOCCOc2cc(F)cc(CNc3nc(Nc4cnn(C)c4)ncc3Cl)c2F)C[C@H]1C(=O)N[C@@H]1CCCc2ccccc21)C1CCCCC1`, for which, in [3], the result was Active. Further, in data set [4], the Activity was under 35%. The same molecule yielded a chromatographic logD in [5] of 5 to 8. Besides, the result in data set [6] was inactive.

For `CN[C@@H](C)C(=O)N[C@H](C(=O)N1C[C@@H](NC(=O)CCCCCCCCCn2cc(Nc3ncc(Cl)c(NCc4cc(F)ccc4F)n3)cn2)C[C@H]1C(=O)N[C@@H]1CCCc2ccccc21)C1CCCCC1`, the outcome in data set [3] was Active. Also, the Activity in [4] was under 35%. Further, the chromatographic logD in data set [5] was in the range of 5 to 8. In data set [6], the outcome was inactive.
